According to ChEMBL document CHEMBL3763062, “Conformational Analysis of the Host-Defense Peptides Pseudhymenochirin-1Pb and -2Pa and Design of Analogues with Insulin-Releasing Activities and Reduced Toxicities” (J Nat Prod, 2015):
In brackets after ≈: the same amount, converted by molar mass. Residues, ends and D or L forms follow the SMILES beside them.

Experiments:
[1] = (§1) Induction of insulin release in rat BRIN-BD11 cells after 20 mins by radioimmunoassay in presence of 5.6 mM glucose; format: functional; conditions: BRIN-BD11, 20 min, read-out: MEC
In short: (§2)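 BRIN-BD11 cells were seeded and allowed to attach overnight at 37 °C. They were then incubated 20 min at 37 °C with peptides (10⁻¹¹ to 3 × 10⁻⁶ M; n = 8) in KRB buffer with 5.6 mM glucose. Supernatant insulin was measured by radioimmunoassay, expressed as ng/10⁶ cells/20 min, and compared with 5.6 mM glucose alone.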

[2] = Cytotoxicity in rat BRIN-BD11 cells assessed as LDH release at >= 1 uM after 20 mins by CytoTox96 assay; format: cell-based; conditions: brin-bd11, 20 min
In short: (§3)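 BRIN-BD11 monolayers were exposed to peptides (10⁻¹¹ to 3 × 10⁻⁶ M; n = 6) for 20 min at 37 °C in KRB buffer with 5.6 mM glucose. LDH in the supernatant was quantified by a colorimetric kit and compared with 5.6 mM glucose alone.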

HT-29 = test: Cytotoxicity against human HT-29 cells assessed as cell viability after 24 hrs by CellTiter-Glo luminescent assay; format: functional, cell-based; conditions: HT-29, 24 h
In short: (§4)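 Human tumour lines and HUVEC were cultured at 37 °C in medium with antibiotics. Cells were seeded at 5 × 10³ cells/well and exposed to peptides (10⁻⁶–10⁻⁴ M) in triplicate for 24 h at 37 °C. Viability was read as ATP luminescence. IC50 is the mean concentration giving 50% cell death over at least three independent experiments.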

HUVEC = test: Cytotoxicity against human HUVEC cells assessed as cell viability after 24 hrs by CellTiter-Glo luminescent assay; format: cell-based; in short: as §4
MDA-MB-231 = test: Cytotoxicity against human MDA-MB-231 cells assessed as cell viability after 24 hrs by CellTiter-Glo luminescent assay; format: functional, cell-based; conditions: MDA-MB-231, 24 h; in short: as §4
[3] = Cytotoxicity against Swiss mouse RBC assessed as hemolytic activity […]; format: cell-based; conditions: Erythrocyte
In short: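 Erythrocytes came from male NIH Swiss mice and were exposed to peptides at 1.6 × 10⁻⁶ to […]. IC50 is the mean concentration producing 50% haemolysis.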

A549 = test: Cytotoxicity against human A549 cells assessed as cell viability after 24 hrs by CellTiter-Glo luminescent assay; format: functional, cell-based; conditions: A549, 24 h; in short: as §4
[4] = Induction of insulin release in rat BRIN-BD11 cells at 3 uM after 20 mins in presence of 5.6 mM glucose by radioimmunoassay relative to control; format: functional; in short: as §2
[5] = test system: Staphylococcus epidermidis; test: Antibacterial activity against Staphylococcus epidermidis ATCC 12228 by microdilution method; format: functional
In short: (§5)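 Reference ATCC strains tested. The MIC was determined by standard broth microdilution in three independent experiments.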

Staphylococcus aureus = test: Antibacterial activity against Staphylococcus aureus ATCC 25923 by microdilution method; format: functional; in short: as §5
Escherichia coli = test: Antibacterial activity against Escherichia coli ATCC 25922 by microdilution method; format: functional; in short: as §5
BRIN-BD11 = test: as §1; format: functional; in short: as §2
[6] = Cytotoxicity in rat BRIN-BD11 cells assessed as LDH release at >1 uM after 20 mins by CytoTox96 assay; format: cell-based; conditions: brin-bd11, 20 min; in short: as §3
Pseudomonas aeruginosa = test: Antibacterial activity against Pseudomonas aeruginosa ATCC 27853 by microdilution method; format: functional; in short: as §5
[7] = Cytotoxicity in rat BRIN-BD11 cells assessed as LDH release at 1 or 3 uM after 20 mins by CytoTox96 assay; format: cell-based; conditions: brin-bd11, 20 min; in short: as §3
[8] = Induction of insulin release in rat BRIN-BD11 cells at […] after 20 mins measured per 10^6 cells by radioimmunoassay in presence of 5.6 mM glucose (reference value: 0.97 to 1.05 ng); format: functional

MIC [5] [µM]	MIC (Staphylococcus aureus) [µM]	MIC (Escherichia coli) [µM]	MIC (Pseudomonas aeruginosa) [µM]	Molecule	minimal effective concentration [1] [µM]	Activity [2]	IC50 (HT-29) [µM]	IC50 (HUVEC) [µM]	IC50 (MDA-MB-231) [µM]	IC50 [3] [µM]	IC50 (A549) [µM]	Activity [4] [%]	Activity (BRIN-BD11)	Activity [6]	Activity [7]	Activity [8] [ng]
–	–	–	–	H-GIFPIFAKLLGKVIKVASSLISKGRTK-OH [listing 1 of 2 here]	0.001	–	–	–	–	–	–	–	–	–	–	–
–	–	–	–	CC[C@H](C)[C@H](N)C(=O)N[C@@H](CCCCN)C(=O)N[C@H](C(=O)N1CCC[C@H]1C(=O)N[C@@H](CO)C(=O)N[C@@H](Cc1ccccc1)C(=O)N[C@@H](Cc1ccccc1)C(=O)N[C@@H](CCCNC(=N)N)C(=O)N[C@@H](CC(N)=O)C(=O)N[C@H](C(=O)N[C@@H](CC(C)C)C(=O)N[C@@H](CCCCN)C(=O)N[C@@H](CCCCN)C(=O)N[C@H](C(=O)NCC(=O)N[C@@H](CCCCN)C(=O)N[C@H](CCCCN)C(=O)N[C@@H](C)C(=O)N[C@H](C(=O)N[C@@H](CO)C(=O)N[C@@H](CC(C)C)C(=O)N[C@H](C(=O)N[C@@H](C)C(=O)NCC(=O)N[C@@H](C)C(=O)N[C@@H](CC(C)C)C(=O)N[C@@H](CCCCN)C(=O)N[C@@H](CCC(N)=O)C(=O)N[C@@H](CO)C(=O)O)[C@@H](C)CC)C(C)C)C(C)C)[C@@H](C)CC)[C@@H](C)CC	0.0003	Toxic	11	5	3.6	19	2.1	–	–	–	–	–
2.5 (≈ 7.89 µg/mL)	5 (≈ 15.8 µg/mL)	10 (≈ 31.6 µg/mL)	20 (≈ 63.1 µg/mL)	CC[C@H](C)[C@H](N)C(=O)N[C@@H](CCCCN)C(=O)N[C@H](C(=O)N1CCC[C@H]1C(=O)N[C@@H](CO)C(=O)N[C@@H](Cc1ccccc1)C(=O)N[C@@H](Cc1ccccc1)C(=O)N[C@@H](CCCNC(=N)N)C(=O)N[C@@H](CC(N)=O)C(=O)N[C@H](C(=O)N[C@@H](CC(C)C)C(=O)N[C@@H](CCCCN)C(=O)N[C@@H](CCCCN)C(=O)N[C@H](C(=O)NCC(=O)N[C@@H](CCCCN)C(=O)N[C@@H](CCC(=O)O)C(=O)N[C@@H](C)C(=O)N[C@H](C(=O)N[C@@H](CO)C(=O)N[C@@H](CC(C)C)C(=O)N[C@H](C(=O)N[C@@H](C)C(=O)NCC(=O)N[C@@H](C)C(=O)N[C@@H](CC(C)C)C(=O)N[C@@H](CCCCN)C(=O)N[C@@H](CCC(N)=O)C(=O)N[C@@H](CO)C(=O)O)[C@@H](C)CC)C(C)C)C(C)C)[C@@H](C)CC)[C@@H](C)CC	0.0001	–	9.5	5.6	6.6	30	2.5	530	Dose-dependent effect	Toxic	–	–
40 (≈ 126 µg/mL)	80 (≈ 253 µg/mL)	2.5 (≈ 7.89 µg/mL)	10 (≈ 31.6 µg/mL)	CC[C@H](C)[C@H](N)C(=O)N[C@@H](CCCCN)C(=O)N[C@H](C(=O)N1CCC[C@H]1C(=O)N[C@@H](CO)C(=O)N[C@@H](Cc1ccccc1)C(=O)N[C@@H](Cc1ccccc1)C(=O)N[C@H](CCCNC(=N)N)C(=O)N[C@@H](CC(N)=O)C(=O)N[C@H](C(=O)N[C@@H](CC(C)C)C(=O)N[C@@H](CCCCN)C(=O)N[C@@H](CCCCN)C(=O)N[C@H](C(=O)NCC(=O)N[C@@H](CCCCN)C(=O)N[C@@H](CCC(=O)O)C(=O)N[C@@H](C)C(=O)N[C@H](C(=O)N[C@@H](CO)C(=O)N[C@@H](CC(C)C)C(=O)N[C@H](C(=O)N[C@@H](C)C(=O)NCC(=O)N[C@@H](C)C(=O)N[C@@H](CC(C)C)C(=O)N[C@@H](CCCCN)C(=O)N[C@@H](CCC(N)=O)C(=O)N[C@@H](CO)C(=O)O)[C@@H](C)CC)C(C)C)C(C)C)[C@@H](C)CC)[C@@H](C)CC	0.0003	–	35	27	20	> 100	7.2	190	–	–	Non-toxic	–
–	–	–	–	H-GIFPIFAKLLGKVIKVASSLISKGRTK-OH [listing 2 of 2 here]	–	Toxic	5.6	5	4.3	4	2.5	–	–	–	–	–
5 (≈ 14.4 µg/mL)	5 (≈ 14.4 µg/mL)	80 (≈ 230 µg/mL)	80 (≈ 230 µg/mL)	CC[C@H](C)[C@H](NC(=O)CN)C(=O)N[C@@H](Cc1ccccc1)C(=O)N1CCC[C@H]1C(=O)N[C@H](C(=O)N[C@@H](Cc1ccccc1)C(=O)N[C@@H](C)C(=O)N[C@@H](CCCCN)C(=O)N[C@@H](CC(C)C)C(=O)N[C@@H](CC(C)C)C(=O)NCC(=O)N[C@@H](CCCCN)C(=O)N[C@H](C(=O)N[C@H](C(=O)N[C@@H](CCCCN)C(=O)N[C@H](C(=O)N[C@@H](C)C(=O)N[C@@H](CO)C(=O)N[C@@H](CO)C(=O)N[C@@H](CC(C)C)C(=O)N[C@H](C(=O)N[C@@H](CO)C(=O)N[C@@H](CCCCN)C(=O)NCC(=O)N[C@@H](CCCNC(=N)N)C(=O)NC(C(=O)N[C@@H](CCC(=O)O)C(=O)O)[C@@H](C)O)[C@@H](C)CC)C(C)C)[C@@H](C)CC)C(C)C)[C@@H](C)CC (some centres not stated) (HELM PEPTIDE1{G.I.F.P.I.F.A.K.L.L.G.K.V.I.K.V.A.S.S.L.I.S.K.G.R.[C[C@@H](O)C(N[*:1])C(=O)[*:2]].E}$$$$V2.0)	0.0001	–	12	68	6.2	7	6	700	–	Toxic	–	–
–	–	–	–	C[C@H](N)C(=O)O [ALANINE]	–	–	–	–	–	–	–	–	–	–	–	4.2
